The target in experiment [1] is Mediator of RNA polymerase II transcription subunit 23 (Homo sapiens). Description: Inhibition of ESX-Med23 interaction assessed as binding affinity to Med23 (352-625) by fluorescence polarization. For orientation: Polarisation of emitted light reports the rotation of a fluorescent probe.
In the next experiment the test system is SK-BR-3. Description: Cytotoxicity against human SK-BR-3 cells after 24 hrs by WST-1 assay. It counts as functional, cell-based. (Formazan colour is commonly taken as a measure of viable cells.)
Experiment [2] deals with T1, ETS-related transcription factor Elf-3/Vitamin D3 receptor-interacting protein (ESX/MED23) (Homo sapiens) (UniProt Q9ULK4+P78545). Description: Inhibition of ESX-Med23 interaction in human BT474 cells assessed as down regulation of ErbB2 expression up to 50 uM by Western blotting. It counts as cell-based. Particulars: BT-474.
T1 sequence (P78545 whole entry, looked up): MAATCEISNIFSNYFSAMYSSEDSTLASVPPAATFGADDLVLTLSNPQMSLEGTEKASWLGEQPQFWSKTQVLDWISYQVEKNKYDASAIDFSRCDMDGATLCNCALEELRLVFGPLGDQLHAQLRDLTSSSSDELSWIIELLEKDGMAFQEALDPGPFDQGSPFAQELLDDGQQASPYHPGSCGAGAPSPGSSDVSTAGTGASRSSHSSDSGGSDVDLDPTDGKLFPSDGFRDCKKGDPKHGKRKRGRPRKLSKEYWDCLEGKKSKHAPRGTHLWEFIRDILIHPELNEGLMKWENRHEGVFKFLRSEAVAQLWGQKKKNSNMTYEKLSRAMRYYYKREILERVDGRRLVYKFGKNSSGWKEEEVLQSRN
T1 sequence (Q9ULK4 whole entry, looked up): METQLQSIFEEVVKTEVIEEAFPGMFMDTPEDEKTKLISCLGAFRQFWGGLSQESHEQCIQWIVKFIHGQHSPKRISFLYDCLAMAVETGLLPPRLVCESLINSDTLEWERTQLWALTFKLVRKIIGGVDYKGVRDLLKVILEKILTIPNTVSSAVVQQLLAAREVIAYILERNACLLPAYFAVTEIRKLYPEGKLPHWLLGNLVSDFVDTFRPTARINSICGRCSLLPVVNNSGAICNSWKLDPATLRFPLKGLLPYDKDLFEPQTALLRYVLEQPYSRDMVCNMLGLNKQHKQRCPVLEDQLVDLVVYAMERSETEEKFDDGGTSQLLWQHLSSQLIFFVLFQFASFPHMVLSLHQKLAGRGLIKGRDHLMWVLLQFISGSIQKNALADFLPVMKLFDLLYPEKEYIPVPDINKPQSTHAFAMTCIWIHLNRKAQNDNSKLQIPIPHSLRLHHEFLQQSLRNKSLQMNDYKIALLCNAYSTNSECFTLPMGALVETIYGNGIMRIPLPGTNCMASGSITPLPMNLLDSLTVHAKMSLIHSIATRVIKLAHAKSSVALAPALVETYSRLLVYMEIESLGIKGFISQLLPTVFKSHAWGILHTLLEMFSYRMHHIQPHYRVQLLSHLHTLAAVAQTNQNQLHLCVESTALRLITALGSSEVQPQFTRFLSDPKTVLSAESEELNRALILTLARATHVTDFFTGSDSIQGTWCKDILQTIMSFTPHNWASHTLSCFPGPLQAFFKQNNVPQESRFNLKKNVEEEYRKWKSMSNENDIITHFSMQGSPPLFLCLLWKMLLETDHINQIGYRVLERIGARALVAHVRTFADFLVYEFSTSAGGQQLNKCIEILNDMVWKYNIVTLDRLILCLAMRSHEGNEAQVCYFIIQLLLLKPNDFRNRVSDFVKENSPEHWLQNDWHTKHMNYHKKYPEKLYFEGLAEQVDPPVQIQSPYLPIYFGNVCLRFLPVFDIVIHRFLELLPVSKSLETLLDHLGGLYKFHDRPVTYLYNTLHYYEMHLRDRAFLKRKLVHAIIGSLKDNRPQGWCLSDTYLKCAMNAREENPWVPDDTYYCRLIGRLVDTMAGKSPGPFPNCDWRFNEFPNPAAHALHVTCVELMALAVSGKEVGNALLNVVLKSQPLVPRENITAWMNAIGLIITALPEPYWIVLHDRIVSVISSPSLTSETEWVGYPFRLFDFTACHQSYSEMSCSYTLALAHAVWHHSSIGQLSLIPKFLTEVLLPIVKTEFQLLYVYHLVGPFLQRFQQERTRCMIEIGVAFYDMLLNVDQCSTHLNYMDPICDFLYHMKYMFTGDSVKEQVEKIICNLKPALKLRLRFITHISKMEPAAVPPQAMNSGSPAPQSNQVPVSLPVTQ
The target of experiment [3] is T1, ETS-related transcription factor Elf-3/Vitamin D3 receptor-interacting protein (ESX/MED23) (Homo sapiens). Description: Inhibition of ESX-Med23 interaction in human SK-BR-3 cells assessed as down regulation of ErbB2 expression at 25 uM by Western blotting. Format: cell-based. The method, boiled down:
(§1)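 SkBr3 cells treated 6 h with compound in DMSO at 0.625–50 μM (comparator 10, 50 μM), DMSO control; ErbB2 protein level by Western blot.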
Background: In western blotting, separated proteins are transferred to a membrane and probed.

Experiment [4] has the same target. Description: Inhibition of ESX-Med23 interaction in human BT474 cells assessed as down regulation of ErbB2 expression after 24 hrs by Western blotting. Format: cell-based. Particulars: BT-474.
In another experiment the test system is SCC-15. Description: Cytotoxicity against human SCC15 cells. Format: functional, cell-based.
The next experiment concerns MCF7. Nature of the experiment: Cytotoxicity against human MCF7 cells after 24 hrs by WST-1 assay. Particulars: MCF7, 24 h. Format: functional, cell-based.
For experiment [5], the target named is T1, ETS-related transcription factor Elf-3/Vitamin D3 receptor-interacting protein (ESX/MED23) (Homo sapiens). Nature of the experiment: Inhibition of ESX-Med23 interaction in human BT474 cells assessed as reduction in ErbB2 mRNA level after 6 hrs by qPCR relative to control. Format: cell-based. Particulars: BT-474. The method, boiled down: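 BT-474 cells given compound in DMSO at 10 μM for 6 h; ErbB2 mRNA quantified by qPCR, normalized to GAPDH and expressed relative to DMSO; average of 16 experiments each in quadruplicate, s.e.m., Student's t-test.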

A further experiment has as its system CAL-27. Description: Cytotoxicity against human CAL27 cells. Format: functional, cell-based.
The subject of the next experiment is SCC-25. Description: Cytotoxicity against human SCC25 cells. Format: functional, cell-based.
Experiment [6] deals with T1, ETS-related transcription factor Elf-3/Vitamin D3 receptor-interacting protein (ESX/MED23) (Homo sapiens). Description: Inhibition of ESX-Med23 interaction in human SK-BR-3 cells assessed as down regulation of ErbB2 expression by Western blotting. Format: cell-based. The method, boiled down:
as §1

The Kd is the concentration at which binding is half-saturated. The IC50 is the midpoint of a concentration-inhibition curve. Higher therefore signals a need for much substance.

Each structure is given as a SMILES string. Activity calls are given as the source filed them. The calls are words filed in the database; no cut-off is given here.

`CC(C)C[C@]1(CCO)C[C@H](CNC(=S)Nc2ccc(-c3c4ccc(=O)cc-4oc4cc(O)ccc34)c(C(=O)O)c2)ON1Cc1ccccc1`: the Kd in experiment [1] was 5.9 µM.

`CC(C)C[C@]1(CCO)C[C@H](CNC(=S)Nc2ccc(-c3c4ccc(=O)cc-4oc4cc(O)ccc34)c(C(=O)O)c2)ON1Cc1ccc(-c2ccccc2)cc1`: the Kd in experiment [1] is 0.62 µM.

For `CC(C)C[C@]1(CCO)C[C@H](CN=[N+]=[N-])ON1Cc1ccccc1`, the outcome (in the experiment with SK-BR-3; in [2]) was inactive. Also, the outcome in experiment [3] was Active.

As to `CC(C)C[C@]1(CCO)C[C@H](CNC(=S)Nc2ccc(-c3c4ccc(=O)cc-4oc4cc(O)ccc34)c(C(=O)O)c2)ON1Cc1ccc2ccccc2c1`, the Kd in experiment [1] amounted to 1 µM.

`CC(C)C[C@]1(CCO)C[C@H](CNC(=S)Nc2ccc(-c3c4ccc(=O)cc-4oc4cc(O)ccc34)c(C(=O)O)c2)ON1Cc1ccc(C(F)(F)F)cc1`: the Kd in experiment [1] is 0.59 µM.

`CC(C)C[C@]1(CCO)C[C@H](CN=[N+]=[N-])ON1Cc1ccc2ccccc2c1`: the Activity result in experiment [4] is “Dose-dependent effect”.

`CC(C)C[C@]1(CCO)C[C@H](CN=[N+]=[N-])ON1Cc1ccc(-c2ccccc2)cc1`: the IC50 in the experiment with SCC-15 was 19.2 µM; in the experiment on MCF7 it was 27 µM; in the experiment on SK-BR-3 (SK-BR-3, 24 h), 14 µM; with CAL-27 it was 21.8 µM; in the experiment on SCC-25 it was 19.8 µM. Further, the result in experiment [5] and in experiment [6] was Active. Also, the Activity result in experiment [4] was “Dose-dependent effect”.

As for `CC(C)C[C@]1(CCO)C[C@H](CN=[N+]=[N-])ON1Cc1ccc(C(F)(F)F)cc1`, the Activity result in experiment [4] is “Dose-dependent effect”.

These data come from ChEMBL document CHEMBL1154312, “Inhibition of ErbB2(Her2) expression with small molecule transcription factor mimics” (Bioorg Med Chem Lett, 2009).
